Measurements from different studies.
Ribonuclease H1: Ribonuclease H1 (Homo sapiens, UniProt O60930)
CNR2: Cannabinoid receptor 2 (CNR2, Homo sapiens, UniProt P34972)
F10: Coagulation factor X (F10, Homo sapiens, UniProt P00742)

COc1ccc(-c2cccc(Nc3cc(=O)n(O)c(=O)n3C)c2)cc1  IC50 (Ribonuclease H1; enzyme activity; inhibitor): > 10000 nM
O=[N+]([O-])c1ccc(O)c([N+](=O)[O-])c1  Kd (Casein kinase I isoform alpha (CSNK1A1, Homo sapiens, UniProt P48729); binding; SPR): > 50000 nM
CCCCCc1ccccc1C/C=C\C/C=C\C/C=C\CCCC(=O)N[C@H](C)CO  EC50 (CNR2; cAMP; agonist): 678 nM
CC(C)(NC(=O)c1nn(CCCCC(F)(F)F)c2ccccc12)c1cccc(C(N)=O)c1  Ki (CNR2; ligand displacement; radioligand; cell membranes): 300 nM
CS(=O)(=O)N[C@@H](CCC(N)=O)C(=O)N[C@@H](Cc1ccccc1)C(=O)N[C@@H](CCCNC(=N)N)C(=O)c1nc2ccccc2s1  Ki (F10; cell-free assay): 16 nM
CCCCC/C=C\C/C=C\C/C=C\Cc1ccccc1CCCC(=O)N[C@H](C)CO  EC50 (CNR2; cAMP; agonist): 12.5 nM
CC(C)(NC(=O)c1nn(CC2CCCC2)c2ccccc12)c1cccc(C(N)=O)c1  Ki (CNR2; ligand displacement; radioligand; cell membranes): 110 nM
O=C1Cc2cc(-c3ccco3)ccc2C(=O)N1O  IC50 (Ribonuclease H1; enzyme activity; inhibitor): 2390 nM
CC[C@H](C)[C@@H](C(=O)N1CCC[C@H]1c1nccs1)N(C)C(=O)[C@H](CC(C)C)N(C)C(=O)[C@H](Cc1ccc(OC)cc1)N(C)C(=O)/C=C(\C)OC  IC50 (CNR2; ligand displacement; radioligand): 6100 nM
C[C@H](NC(=O)[C@H](CCC(N)=O)NC(=O)CCCCNC(=N)N)C(=O)N[C@@H](CCCNC(=N)N)C(=O)c1nc2ccccc2s1  Ki (F10; cell-free assay): 85 nM
COc1ccc(CCCCC(=O)C(F)(F)C(F)(F)F)cc1  IC50 (85/88 kDa calcium-independent phospholipase A2 (PLA2G6, Homo sapiens, UniProt O60733); enzyme activity; inhibitor): 170 nM
CCCCC/C=C\[C@H](C)/C=C\C/C=C\Cc1ccccc1CCCC(=O)OC(CO)CO  EC50 (CNR2; cAMP; agonist): 1130 nM
CC(C)(C#N)CCCn1nc(C(=O)NC(C)(C)c2cccc(C(N)=O)c2)c2ccccc21  Ki (CNR2; ligand displacement; radioligand; cell membranes): 130 nM
COc1cc2c(cc1OC)CN(CCc1ccc(NC(=O)c3cccc4c(=O)c5cccc(OC)c5[nH]c34)cc1)CC2  Ki (D(1B) dopamine receptor (DRD5, Homo sapiens, UniProt P21918); cell-free assay): > 10000 nM
CCCCC/C=C\[C@H](C)/C=C\C/C=C\Cc1ccccc1CCCC(=O)N[C@H](C)CO  EC50 (CNR2; β-arrestin recruitment; agonist): 213 nM
CCOC(=O)c1ccc(OC(=O)CCCCCN=C(N)N)cc1  IC50 (F10; enzyme activity; inhibitor): 790 nM
